These results are taken from ChEMBL document CHEMBL1146278, “Design and synthesis of substrate-mimic inhibitors of mycothiol-S-conjugate amidase from Mycobacterium tuberculosis” (Bioorg Med Chem Lett, 2007).

The assay deals with T1, Mycothiol S-conjugate amidase (Mycobacterium tuberculosis) (UniProt P9WJN1).
T1 sequence (whole entry): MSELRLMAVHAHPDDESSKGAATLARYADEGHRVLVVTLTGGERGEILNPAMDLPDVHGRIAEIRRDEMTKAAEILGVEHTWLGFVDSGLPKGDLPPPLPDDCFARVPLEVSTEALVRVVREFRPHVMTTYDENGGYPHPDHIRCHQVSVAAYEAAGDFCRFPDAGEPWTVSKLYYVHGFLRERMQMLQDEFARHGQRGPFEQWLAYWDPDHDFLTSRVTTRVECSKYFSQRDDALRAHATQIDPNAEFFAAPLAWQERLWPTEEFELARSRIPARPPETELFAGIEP
Kind of assay: Inhibition of Mycobacterium tuberculosis MCA at 50 uM. The essentials:
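Recombinant MCA was assayed by fluorescence-detected HPLC, with mycothiol bimane (MSmB) or its cyclohexyl thioglycoside analog as substrate. Inhibitors were screened at 100 and 50 μM, and the reported values are at a final 50 μM. Each value is the mean of two experiments. Below 10% inhibition was scored as no inhibition.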
`CCCSc1cc(C(=O)N[C@H]2[C@@H](O[C@@H]3C[C@](O)(CO)C[C@@H](O)[C@H]3O)O[C@H](CO)[C@@H](O)[C@@H]2O)ccn1` displayed an inhibition of 15%.

The compound `O=C(N[C@H]1[C@@H](O[C@@H]2C[C@](O)(CO)C[C@@H](O)[C@H]2O)O[C@H](CO)[C@@H](O)[C@@H]1O)c1ccco1` yielded an inhibition of 15%.

`O=C(N[C@H]1[C@@H](O[C@@H]2C[C@](O)(CO)C[C@@H](O)[C@H]2O)O[C@H](CO)[C@@H](O)[C@@H]1O)c1ccc([N+](=O)[O-])cc1`: the inhibition amounted to 15%.

Take `Cc1onc(-c2c(F)cccc2Cl)c1C(=O)N[C@H]1[C@@H](O[C@@H]2C[C@](O)(CO)C[C@@H](O)[C@H]2O)O[C@H](CO)[C@@H](O)[C@@H]1O`: the inhibition was under 10%.

`CN(C)c1ccc(C(=O)N[C@H]2[C@@H](O[C@@H]3C[C@](O)(CO)C[C@@H](O)[C@H]3O)O[C@H](CO)[C@@H](O)[C@@H]2O)cc1` had an inhibition of 44%.

Regarding `O=C(N[C@H]1[C@@H](O[C@@H]2C[C@](O)(CO)C[C@@H](O)[C@H]2O)O[C@H](CO)[C@@H](O)[C@@H]1O)c1cccs1`, the inhibition was found to be 13%.

With `CCCc1c(C(=O)N[C@H]2[C@@H](O[C@@H]3C[C@](O)(CO)C[C@@H](O)[C@H]3O)O[C@H](CO)[C@@H](O)[C@@H]2O)cnn1-c1cc(Cl)cc(Cl)c1`, the inhibition is 26%.

`O=C(N[C@H]1[C@@H](O[C@@H]2C[C@](O)(CO)C[C@@H](O)[C@H]2O)O[C@H](CO)[C@@H](O)[C@@H]1O)c1ccc2ccccc2c1` showed an inhibition of 13%.

For the compound `O=C(N[C@H]1[C@@H](O[C@@H]2C[C@](O)(CO)C[C@@H](O)[C@H]2O)O[C@H](CO)[C@@H](O)[C@@H]1O)c1cccnc1Sc1ccc(Cl)cc1`, the inhibition was determined as 10%.

The compound `O=C(N[C@H]1[C@@H](O[C@@H]2C[C@](O)(CO)C[C@@H](O)[C@H]2O)O[C@H](CO)[C@@H](O)[C@@H]1O)c1ccc2ccsc2c1` showed an inhibition of under 10%.

In the case of `CC(C)S(=O)(=O)c1csc(C(=O)N[C@H]2[C@@H](O[C@@H]3C[C@](O)(CO)C[C@@H](O)[C@H]3O)O[C@H](CO)[C@@H](O)[C@@H]2O)c1Cl`, the inhibition turned out to be 11%.

In turn, `O=C(N[C@H]1[C@@H](O[C@@H]2C[C@](O)(CO)C[C@@H](O)[C@H]2O)O[C@H](CO)[C@@H](O)[C@@H]1O)c1ccc(C(F)(F)F)cc1` showed an inhibition of 16%.

Turning to `O=C(N[C@H]1[C@@H](O[C@@H]2C[C@](O)(CO)C[C@@H](O)[C@H]2O)O[C@H](CO)[C@@H](O)[C@@H]1O)c1ccncc1`, the inhibition came to 46%.

In the case of `O=C(N[C@H]1[C@@H](O[C@@H]2C[C@](O)(CO)C[C@@H](O)[C@H]2O)O[C@H](CO)[C@@H](O)[C@@H]1O)C1CC1`, the inhibition came out at 13%.

Usually inhibition stands for the drop in the measured response relative to a control, in per cent. Low readings indicate little suppression, high ones strong suppression.
